Reference: publication PMC7880169 (Medicinal chemistry research : an international journal for …, 2020)
Like-named read-outs stand apart in the source and are kept apart here.

Tests used:
[1] = biological target: T1, σ1R (Cavia porcellus, UniProt Q60492); assay: σ1R radioligand binding with [3H]; set-up: species or system guinea pig; conditions: for Ki σ2R /Ki σ1R: selectivity ratio σ2R over σ1R
In short: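 Membranes from frozen whole guinea pig brain. Each tube held 3 nmol/L [3H](+)-pentazocine (28 Ci/mmol) and 8.0 mg tissue.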

[2] = In vitro microsomal stability in RLMs; assay type: in vitro ADME, rat; conditions: for microsomal CLint at 1 μM: rat, rat liver microsomes, pH 7.4
In short: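 Test compound at 1 μM (spiked from 200 μM stock) in 50 mM phosphate buffer pH 7.4 with 1 mg protein/mL rat liver microsomes and 3 mM MgCl2. Mixture pre-incubated 5 min at 37 ± 0.5 °C, then started with NADPH (1 mM final) and shaken for 30 min. Aliquots taken at 0, 5, 10, 15, 20 and 30 min, quenched in ice-cold acetonitrile with internal standard, filtered and analysed by LC-MS/MS. Controls: verapamil (positive) and no-NADPH mixture (negative).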

[3] = Metabolic soft spot identification of 12 in RLMs; assay type: in vitro ADME, rat; conditions: RLMs with NADPH
In short: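 Test compound at 10 μM in 50 mM phosphate buffer pH 7.4 with 1 mg protein/mL rat liver microsomes, pre-incubated 5 min at 37 ± 0.5 °C with shaking. Reaction started with NADPH (1 mM final). Samples taken at 0 min (control) and 10 min, mixed with an equal volume of ice-cold acetonitrile, vortexed 2 min and centrifuged at 10,000 g for 5 min. Supernatant analysed by LC-HRMS on a QToF.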

[4] = biological target: T1, σ1R; conditions: selectivity ratio; ref Yous et al. 2005; cited from earlier work
[5] = biological target: σ2R; conditions: read-out: Ki (nM ± SEM) σ2R; ref Yous et al. 2005; cited from earlier work

T1 sequence (Q60492 whole entry): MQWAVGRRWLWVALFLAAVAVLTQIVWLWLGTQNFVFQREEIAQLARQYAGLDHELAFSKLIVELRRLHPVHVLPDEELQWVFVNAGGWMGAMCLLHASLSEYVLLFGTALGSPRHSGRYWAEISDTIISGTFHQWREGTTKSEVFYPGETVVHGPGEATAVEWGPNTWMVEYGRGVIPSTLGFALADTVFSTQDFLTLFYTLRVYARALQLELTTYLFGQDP

SMILES: CCCc1ccc2c(c1)sc(=O)n2CCN(C)C12CC3CC(CC(C3)C1)C2 [Compound 12, 3-{2-[(Adamantan-1-yl)(methyl)amino]ethyl}−6-propylbenzo[d]thiazol-2(3H)-one]
- Ki [1]: 7.2 ± 0.88 nM
- Ki σ2R /Ki σ1R [1]: 61
- microsomal CLint at 1 μM [2]: 370 µL/min/mg
- remaining unmodified at the end of 10 min incubation [3]: ca. 6%

SMILES: O=c1sc2ccccc2n1CCNC12CC3CC(CC(C3)C1)C2 [Compound 7, 3-{2-[(Adamantan-1-yl)amino]ethyl}benzo[d]thiazol-2(3H)-one]
- Ki [1]: 131 ± 9.94 nM
- Ki σ2R /Ki σ1R [1]: 0.5
- microsomal CLint at 1 μM [2]: 460 µL/min/mg

SMILES: CN(CCn1c(=O)sc2ccccc21)C12CC3CC(CC(C3)C1)C2 [Compound 10, 3-{2-[(Adamantan-1-yl)(methyl)amino]ethyl}benzo[d]thiazol-2(3H)-one]
- Ki [1]: 12.9 ± 1.8 nM
- Ki σ2R /Ki σ1R [1]: 6.6
- microsomal CLint at 1 μM [2]: 650 µL/min/mg

SMILES: CCC(=O)c1ccc2c(c1)sc(=O)n2CCNC12CC3CC(CC(C3)C1)C2 [Compound 8, 3-{2-[(Adamantan-1-yl)amino]ethyl}−6-propionylbenzo[d]thiazol-2(3H)-one]
- Ki [1]: 11.2 ± 1.26 nM
- Ki σ2R /Ki σ1R [1]: 6.3
- microsomal CLint at 1 μM [2]: 160 µL/min/mg

SMILES: CCCc1ccc2c(c1)sc(=O)n2CCN1CCCCCC1 [SN56, 3-[2-(azepan-1-yl)ethyl]-6-propylbenzo[d]thiazol-2(3H)-one, reference compound]
- t1/2 (in vitro hepatic microsomal half-life) ([2]; RLMs 1 mg protein/mL, 1 μM compound, NADPH, 37 °C): 58.8 s
- microsomal CLint at 1 μM [2]: 710 µL/min/mg
- Ki σ2R /Ki σ1R [4]: >1000
- Ki [5]: > 1000 nM

SMILES: CCCc1ccc2c(c1)sc(=O)n2CCNC12CC3CC(CC(C3)C1)C2 [Compound 9, 3-{2-[(Adamantan-1-yl)amino]ethyl}−6-propylbenzo[d]thiazol-2(3H)-one]
- Ki [1]: 11.2 ± 0.68 nM
- Ki σ2R /Ki σ1R [1]: 6.2
- microsomal CLint at 1 μM [2]: 280 µL/min/mg

SMILES: CCC(=O)c1ccc2c(c1)sc(=O)n2CCN(C)C12CC3CC(CC(C3)C1)C2 [Compound 11, 3-{2-[(Adamantan-1-yl)(methyl)amino]ethyl}−6-propionylbenzo[d]thiazol-2(3H)-one]
- Ki [1]: 12.9 ± 1.84 nM
- Ki σ2R /Ki σ1R [1]: 8.7
- microsomal CLint at 1 μM [2]: 560 µL/min/mg
